Measurements taken from ChEMBL document CHEMBL4814057, “4-4-(Anilinomethyl)-3-[4-(trifluoromethyl)phenyl]-1H-pyrazol-1-ylbenzoic acid derivatives as potent anti-gram-positive bacterial agents” (Eur J Med Chem, 2021).
In brackets after ≈: the same amount, converted by molar mass. Activity calls are given as the source filed them. The calls are words filed in the database; no cut-off is given here.

Assays:
Staphylococcus aureus [1] = test: Inhibition of RNA synthesis in Staphylococcus aureus ATCC 29213 at 8 times MIC measured by liquid scintillation counter; format: functional
In short: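 Early-exponential cells in CAMHB added to drug (40x stock) in triplicate, with a no-drug control. After 30 min pre-incubation at room temperature, [3H]thymidine 3.0 µCi/tube (DNA) or [3H]uridine 0.5 µCi/tube (RNA) added for 30 min at room temperature. Stopped with cold TCA, precipitate filtered and washed, then scintillation counted.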

Enterococcus faecium [2] = test: Antimicrobial activity against vancomycin-resistant Enterococcus faecium clinical isolate 1100440 by CLSI-based broth microdilution assay; format: functional
Staphylococcus aureus [3] = test: Antimicrobial activity against methicillin-sensitive Staphylococcus aureus clinical isolate 1088626 by CLSI-based broth microdilution assay; format: functional
Staphylococcus aureus [4] = test: Antimicrobial activity against methicillin-resistant Staphylococcus aureus ATCC 700699 assessed as bacterial growth inhibitions by CLSI protocol based microdilution method; format: functional
Staphylococcus aureus [5] = test: Antimicrobial activity against methicillin-resistant Staphylococcus aureus clinical isolate 1088610 by CLSI-based broth microdilution assay; format: functional
Enterococcus faecium [6] = test: Antimicrobial activity against vancomycin-resistant Enterococcus faecium clinical isolate 1088051 by CLSI-based broth microdilution assay; format: functional
Enterococcus faecium [7] = test: Antimicrobial activity against vancomycin-resistant Enterococcus faecium clinical isolate 1091720 by CLSI-based broth microdilution assay; format: functional
Enterococcus faecium [8] = test: Antimicrobial activity against vancomycin-resistant Enterococcus faecium ATCC 700221 assessed as bacterial growth inhibitions by CLSI protocol based microdilution method; format: functional
Staphylococcus aureus [9] = test: Antimicrobial activity against Staphylococcus aureus ATCC 29213 assessed as inhibition of cell wall synthesis at 8 times MIC measured by liquid scintillation counter; format: functional
In short: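 Early-exponential S. aureus ATCC 29213 resuspended in M9 minimal medium. Drug added at 8x MIC, pre-incubated 30 min at 37 °C. [14C]N-acetylglucosamine (0.4 µCi/reaction) added, 45 min at 37 °C. Stopped with 8% SDS, heated 95 °C for 30 min, spotted onto nitrocellulose filters, washed with 0.1% SDS. Counted by liquid scintillation. Triplicate.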

Staphylococcus aureus [10] = test: Antimicrobial activity against methicillin-resistant Staphylococcus aureus clinical isolate 1088064 by CLSI-based broth microdilution assay; format: functional
Enterococcus faecium [11] = test: Antimicrobial activity against vancomycin-resistant Enterococcus faecium clinical isolate 1091282 by CLSI-based broth microdilution assay; format: functional
Enterococcus faecium [12] = test: Antimicrobial activity against vancomycin-resistant Enterococcus faecium clinical isolate 1088228 by CLSI-based broth microdilution assay; format: functional
Enterococcus faecalis = test: Antimicrobial activity against vancomycin-susceptible Enterococcus faecalis ATCC 29212 assessed as bacterial growth inhibitions by CLSI protocol based microdilution method
Staphylococcus aureus [13] = test: Antibiofilm activity against Staphylococcus aureus UAMS-1 assessed as destruction catheter-associated biofilm formation measured after 48 hrs (reference value: 1.53 x 10^8); format: functional
In short: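 Plasma-coated catheters colonised for 24 h at 37 °C with gentle shaking, starting from ~1 × 10^7 CFU of MSSA UAMS-1 in biofilm medium (TSB plus glucose and NaCl). […] Medium renewed at 24 h. Catheters (n = 3) sonicated at 48 h and plated on TSA for CFU per catheter.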

Enterococcus faecium [14] = test: Antimicrobial activity against vancomycin-resistant Enterococcus faecium clinical isolate 1091563 by CLSI-based broth microdilution assay; format: functional
Staphylococcus aureus [15] = test: Antibacterial activity against methicillin resistant Staphylococcus aureus ATCC 700699 persisters assessed as reduction in viability at 16 times MIC by colony counting method; format: functional, organism-based
In short: (§1)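 Stationary-phase S. aureus from overnight CAMHB culture (35 °C, 200 rpm), washed thrice in PBS, diluted to ~5 × 10^8 CFU/ml. Incubated with antibiotic at 35 °C, 200 rpm. Aliquots taken at set times, washed, serially diluted in PBS, drop-plated (6 × 6) on TSA with 5% sheep blood. Colonies counted after 18–20 h at 35 °C. Triplicates.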

Staphylococcus aureus [16] = test: Antibacterial activity against vancomycin-intermediate susceptible Staphylococcus aureus ATCC 25923 assessed as bacterial growth inhibition by measuring fold increase in MIC between 8 passages by broth dilution method; format: functional
Staphylococcus aureus [17] = test: Antimicrobial activity against methicillin-susceptible Staphylococcus aureus ATCC 25923 assessed as bacterial growth inhibitions by CLSI protocol based microdilution method; format: functional
Enterococcus faecium [18] = test: Antimicrobial activity against vancomycin-resistant Enterococcus faecium clinical isolate 1089544 by CLSI-based broth microdilution assay; format: functional
Enterococcus faecium [19] = test: Antimicrobial activity against vancomycin-resistant Enterococcus faecium clinical isolate 1094112 by CLSI-based broth microdilution assay; format: functional
Bacillus subtilis = test: Antimicrobial activity against Bacillus subtilis ATCC 6623 assessed as bacterial growth inhibitions by CLSI protocol based microdilution method; format: functional
In short: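 Broth microdilution starting at 50 µg/ml with 2-fold serial dilutions; run in triplicate.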

Staphylococcus aureus [20] = test: Antimicrobial activity against methicillin-sensitive Staphylococcus aureus ATCC 29213 by CLSI-based broth microdilution assay; format: functional
Staphylococcus aureus [21] = test: Antimicrobial activity against methicillin-resistant Staphylococcus aureus clinical isolate 1089106 by CLSI-based broth microdilution assay; format: functional
Enterococcus faecium [22] = test: Antimicrobial activity against vancomycin-resistant Enterococcus faecium clinical isolate 1088168 by CLSI-based broth microdilution assay; format: functional
Staphylococcus aureus [23] = test: Antibacterial activity against methicillin resistant Staphylococcus aureus ATCC 700699 persisters assessed as reduction in viability at 64 times MIC by colony counting method; format: functional, organism-based; in short: as §1
Staphylococcus aureus [24] = test: Antimicrobial activity against antibiotic-resistant Staphylococcus aureus BM-2312 assessed as bacterial growth inhibitions by CLSI protocol based microdilution method; format: functional
Staphylococcus aureus [25] = test: Antimicrobial activity against methicillin-resistant Staphylococcus aureus clinical isolate 1088888 by CLSI-based broth microdilution assay; format: functional
Enterococcus faecium [26] = test: Antimicrobial activity against vancomycin-resistant Enterococcus faecium clinical isolate 1088925 by CLSI-based broth microdilution assay; format: functional
Staphylococcus aureus [27] = test: Antimicrobial activity against methicillin-sensitive Staphylococcus aureus clinical isolate 1088105 by CLSI-based broth microdilution assay; format: functional
Staphylococcus aureus [28] = test: Inhibition of lipid synthesis in Staphylococcus aureus ATCC 29213 at 8 times MIC measured by liquid scintillation counter; format: functional
In short: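 Early-exponential S. aureus ATCC 29213 in CAMHBII exposed to drug at 8x MIC in triplicate tubes. Lipids extracted with chloroform/water. Organic phase dried and counted by liquid scintillation.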

CO[C@H]1/C=C/O[C@@]2(C)Oc3c(C)c(O)c4c(O)c(c(/C=N/N5CCN(C)CC5)c(O)c4c3C2=O)NC(=O)/C(C)=C\C=C\[C@H](C)[C@H](O)[C@@H](C)[C@@H](O)[C@@H](C)[C@H](OC(C)=O)[C@@H]1C [RIFAMPIN]
inhibition (INH) (Staphylococcus aureus [1]): 76.3%

CN[C@H](CC(C)C)C(=O)N[C@H]1C(=O)N[C@@H](CC(N)=O)C(=O)N[C@H]2C(=O)N[C@H]3C(=O)N[C@H](C(=O)N[C@H](C(=O)O)c4cc(O)cc(O)c4-c4cc3ccc4O)[C@H](O)c3ccc(c(Cl)c3)Oc3cc2cc(c3O[C@@H]2O[C@H](CO)[C@@H](O)[C@H](O)[C@H]2O[C@H]2C[C@](C)(N)[C@H](O)[C@H](C)O2)Oc2ccc(cc2Cl)[C@H]1O [VANCOMYCIN]
MIC (Enterococcus faecium [2]): > 64 mg/L | MIC (Staphylococcus aureus [3]): 0.25 mg/L (≈ 0.173 µM) | MIC (Staphylococcus aureus [4]): 3.12 mg/L (≈ 2.15 µM) | MIC (Staphylococcus aureus [5]): 64 mg/L (≈ 44.2 µM) | MIC (Enterococcus faecium [6]): 64 mg/L (≈ 44.2 µM) | MIC (Enterococcus faecium [7]): 64 mg/L (≈ 44.2 µM) | MIC (Enterococcus faecium [8]): > 50 mg/L | inhibition (INH) (Staphylococcus aureus [9]): 87.3% | MIC (Staphylococcus aureus [10]): 64 mg/L (≈ 44.2 µM) | MIC (Enterococcus faecium [11]): > 64 mg/L | MIC (Enterococcus faecium [12]): > 64 mg/L | MIC (Enterococcus faecalis): 3.12 mg/L (≈ 2.15 µM) | Activity (Staphylococcus aureus [13]): 1.16 10^7CFU | MIC (Enterococcus faecium [14]): 64 mg/L (≈ 44.2 µM) | Activity (Staphylococcus aureus [15]): inactive | Activity (Staphylococcus aureus [16]): inactive | MIC (Staphylococcus aureus [17]): 0.78 mg/L (≈ 0.538 µM) | MIC (Enterococcus faecium [18]): > 64 mg/L | MIC (Enterococcus faecium [19]): > 64 mg/L | MIC (Bacillus subtilis): 0.19 mg/L (≈ 0.131 µM) | MIC (Staphylococcus aureus [20]): 0.25 mg/L (≈ 0.173 µM) | MIC (Staphylococcus aureus [21]): 64 mg/L (≈ 44.2 µM) | MIC (Enterococcus faecium [22]): > 64 mg/L | Activity (Staphylococcus aureus [23]): inactive | MIC (Staphylococcus aureus [24]): 0.78 mg/L (≈ 0.538 µM) | MIC (Staphylococcus aureus [25]): > 64 mg/L | MIC (Enterococcus faecium [26]): > 64 mg/L | MIC (Staphylococcus aureus [27]): 0.25 mg/L (≈ 0.173 µM)

C/C=C/C/C=C/CCC(=O)[C@H]1O[C@H]1C(N)=O [CERULENIN]
inhibition (INH) (Staphylococcus aureus [28]): 71.9%
